{"source": "ChEMBL document CHEMBL5236549", "about": "“Discovery of 2-Sulfinyl-Diazabicyclooctane Derivatives, Potential Oral β-Lactamase Inhibitors for Infections Caused by Serine β-Lactamase-Producing Enterobacterales” (J Med Chem, 2021)", "key": {"[1]": {"tested_on": "Klebsiella pneumoniae", "assay": "Antibacterial activity against Klebsiella pneumoniae SR09603 assessed as reduction in bacterial growth by measuring minimum […] concentration incubated for 16 to 20 hrs by CLSI based two-fold serial dilution method", "conditions": "time 16-20 hrs"}, "[2]": {"assay": "AUC in monkey at 5 mg/kg,iv by LC/MS/MS analysis", "assay_type": "ADME, organism-based, Macaca mulatta", "design": "dose 5 mg/kg, route iv", "conditions": "rhesus monkey, in vivo", "in_short": "(§1)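 Plasma of the parent acid measured by LC/MS/MS (methanol precipitation, positive ESI, external standard); oral values follow prodrug dosing (rat fed, dog and monkey fasted). AUC from 0 h to last time point by linear trapezoid; F from oral AUC versus iv AUC of the parent. N = 2 (rat, dog), N = 3 (monkey, mouse).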"}, "[3]": {"tested_on": "Klebsiella pneumoniae", "assay": "Antibacterial activity against Klebsiella pneumoniae SR09635 assessed as reduction in bacterial growth by measuring minimum […] concentration incubated for 16 to 20 hrs by CLSI based two-fold serial dilution method", "conditions": "time 16-20 hrs"}, "[4]": {"tested_on": "Klebsiella pneumoniae", "assay": "Antibacterial activity against Klebsiella pneumoniae ATCC SR201218 assessed as reduction in bacterial growth by measuring minimum […] concentration incubated for 16 to 24 hrs by CLSI based two-fold serial dilution method", "assay_type": "functional", "conditions": "time 16-24 hrs", "in_short": "(§2)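 MPC₁ by broth microdilution: twofold serial dilutions of inhibitor in cation-adjusted Mueller Hinton broth containing ceftibuten at 1 μg/mL. Inoculum about 5 × 10⁴ cfu/well final, set from OD625. Incubation at 35 °C for 16−20 h. […] N = 1.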"}, "[5]": {"tested_on": "Enterobacter cloacae", "assay": "Antibacterial activity against Enterobacter cloacae SR200030 assessed as inhibition of bacterial growth incubated for 16 to 24 hrs by CLSI based two-fold serial dilution method", "assay_type": "functional", "conditions": "time 16-24 hrs", "in_short": "(§3)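 CLSI broth microdilution in cation-adjusted Mueller Hinton broth, twofold serial dilutions, about 5 × 10⁴ cfu/well from OD625, 35 °C for 16−20 h. MIC is the lowest concentration with no visible growth.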"}, "[6]": {"tested_on": "Escherichia coli", "assay": "Antibacterial activity against Escherichia coli ATCC SR34100 assessed as inhibition of bacterial growth incubated for 16 to 20 hrs by CLSI based two-fold serial dilution method"}, "[7]": {"assay": "Half life in dog at 5 mg/kg,iv by LC/MS/MS analysis", "assay_type": "ADME, organism-based, Canis lupus familiaris", "conditions": "in vivo", "in_short": "(§4)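 After iv dosing, T1/2 taken as ln 2/kel, with kel from the slope of the log concentration–time profile. Plasma levels measured by LC/MS/MS with an external standard.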"}, "[8]": {"tested_on": "Escherichia coli", "assay": "Antibacterial activity against Escherichia coli ATCC SR09613 assessed as reduction in bacterial growth by measuring minimum […] concentration incubated for 16 to 24 hrs by CLSI based two-fold serial dilution method", "assay_type": "functional", "conditions": "time 16-24 hrs", "in_short": "as §2"}, "[9]": {"assay": "Stability in rat serum assessed as compound remaining at 5 micromol/L incubated for 30 mins by LC-MS/MS analysis", "assay_type": "ADME, cell-free", "conditions": "dose 5 µmol/L, read-out: Stability", "in_short": "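Pooled rat serum incubated with 5 μmol/L compound for 30 min at 37 °C, in duplicate; aliquot mixed with methanol, centrifuged, supernatant analysed by LC/MS/MS for % remaining.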"}, "[10]": {"tested_on": "Klebsiella pneumoniae", "assay": "Antibacterial activity against Klebsiella pneumoniae SR201325 assessed as reduction in bacterial growth by measuring minimum […] concentration incubated for 16 to 24 hrs by CLSI based two-fold serial dilution method", "assay_type": "functional", "conditions": "time 16-24 hrs", "in_short": "(§5)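 Inhibitor twofold serially diluted in cation-adjusted Mueller Hinton broth containing ceftibuten 1 μg/mL. About 5 × 10⁴ cfu/well, 35 °C for 16−20 h. […] N = 1.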"}, "[11]": {"tested_on": "Klebsiella pneumoniae", "assay": "Antibacterial activity against Klebsiella pneumoniae SR200263 assessed as reduction in bacterial growth by measuring minimum […] concentration incubated for 16 to 20 hrs by CLSI based two-fold serial dilution method", "conditions": "time 16-20 hrs"}, "[12]": {"assay": "Inhibition of bacterial beta-lactamase CTX-M-15 using nitrocefin as substrate incubated for 20 mins", "design": "species or system Bacteria"}, "[13]": {"tested_on": "Klebsiella pneumoniae", "assay": "Antibacterial activity against Klebsiella pneumoniae SR09603 assessed as inhibition of bacterial growth incubated for 16 to 20 hrs by CLSI based two-fold serial dilution method"}, "[14]": {"assay": "AUC in mouse at 10 mg/kg,iv by LC/MS/MS analysis", "assay_type": "ADME, organism-based", "design": "dose 10 mg/kg, route iv", "conditions": "in vivo", "in_short": "as §1"}, "[15]": {"assay": "Total clearance in dog at 5 mg/kg,iv by LC/MS/MS analysis", "assay_type": "ADME, organism-based, Canis lupus familiaris", "conditions": "in vivo", "in_short": "(§6)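 Intravenous dosing (mouse 10, rat 1, dog 5, monkey 5 mg/kg); plasma quantified by LC/MS/MS after methanol precipitation with external standard; AUC by linear trapezoidal approximation; CLtot = dose/AUC.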"}, "[16]": {"assay": "Inhibition of bacterial beta-lactamase OXA-48 using nitrocefin as substrate incubated for 20 mins", "design": "species or system Bacteria", "in_short": "(§7)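 Nitrocefin hydrolysis read by absorbance. Enzyme titrated to give about 0.2 absorbance change over the no-enzyme control. Enzyme added to nitrocefin (final 50 μg/mL) plus inhibitor, no preincubation, read after 20 min at 35 °C. IC50 is 50% reduction of hydrolysis. N = 1.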"}, "[17]": {"tested_on": "Enterobacter cloacae", "assay": "Antibacterial activity against Enterobacter cloacae SR200030 assessed as reduction in bacterial growth by measuring minimum […] concentration incubated for 16 to 24 hrs by CLSI based two-fold serial dilution method", "assay_type": "functional", "conditions": "time 16-24 hrs", "in_short": "as §5"}, "[18]": {"assay": "Total clearance in rat by LC-MS/MS analysis", "assay_type": "ADME", "conditions": "in vivo"}, "[19]": {"tested_on": "Enterobacter cloacae", "assay": "Antibacterial activity against Enterobacter cloacae SR36276 assessed as reduction in bacterial growth by measuring minimum […] concentration incubated for 16 to 20 hrs by CLSI based two-fold serial dilution method", "conditions": "time 16-20 hrs"}, "[20]": {"tested_on": "Klebsiella pneumoniae", "assay": "Antibacterial activity against Klebsiella pneumoniae SR09635 assessed as inhibition of bacterial growth incubated for 16 to 20 hrs by CLSI based two-fold serial dilution method"}, "[21]": {"tested_on": "Enterobacter cloacae", "assay": "Antibacterial activity against Enterobacter cloacae SR36276 assessed as inhibition of bacterial growth incubated for 16 to 20 hrs by CLSI based two-fold serial dilution method"}, "[22]": {"assay": "Inhibition of bacterial beta-lactamase CMY-2 using nitrocefin as substrate incubated for 20 mins", "design": "species or system Bacteria", "in_short": "as §7"}, "[23]": {"assay": "Half life in monkey at 5 mg/kg,iv by LC/MS/MS analysis", "assay_type": "ADME, organism-based, Macaca mulatta", "conditions": "rhesus monkey, in vivo", "in_short": "as §4"}, "[24]": {"tested_on": "Klebsiella pneumoniae", "assay": "Antibacterial activity against Klebsiella pneumoniae SR100758 assessed as reduction in bacterial growth by measuring minimum […] concentration incubated for 16 to 24 hrs by CLSI based two-fold serial dilution method", "assay_type": "functional", "conditions": "time 16-24 hrs", "in_short": "as §5"}, "[25]": {"tested_on": "Klebsiella pneumoniae", "assay": "Antibacterial activity against Klebsiella pneumoniae SR200263 assessed as inhibition of bacterial growth incubated for 16 to 24 hrs by CLSI based two-fold serial dilution method", "assay_type": "functional", "conditions": "time 16-24 hrs", "in_short": "as §3"}, "[26]": {"tested_on": "Enterobacter cloacae", "assay": "Antibacterial activity against Enterobacter cloacae SR100108 assessed as reduction in bacterial growth by measuring minimum […] concentration incubated for 16 to 20 hrs by CLSI based two-fold serial dilution method", "conditions": "time 16-20 hrs"}, "[27]": {"tested_on": "Escherichia coli", "assay": "Antibacterial activity against Escherichia coli ATCC SR34100 assessed as reduction in bacterial growth by measuring minimum […] concentration incubated for 16 to 24 hrs by CLSI based two-fold serial dilution method", "assay_type": "functional", "conditions": "time 16-24 hrs", "in_short": "as §2"}, "[28]": {"assay": "Total clearance in mouse at 10 mg/kg,iv by LC/MS/MS analysis", "assay_type": "ADME, organism-based", "conditions": "in vivo", "in_short": "as §6"}, "[29]": {"tested_on": "Klebsiella pneumoniae", "assay": "Antibacterial activity against Klebsiella pneumoniae SR100758 assessed as inhibition of bacterial growth incubated for 16 to 24 hrs by CLSI based two-fold serial dilution method", "assay_type": "functional", "conditions": "time 16-24 hrs", "in_short": "as §3"}}, "data": [{"molecule": "C[S@@+]([O-])[C@@H]1CC[C@@H]2CN1C(=O)N2O[C@H](F)C(=O)[O-].[Na+]", "values": [{"measurement": "MPC", "setting": "[1]", "result": 0.125, "unit": "µg/mL"}, {"measurement": "AUC", "setting": "[2]", "result": 13800, "unit": "ng·h/mL"}, {"measurement": "MPC", "setting": "[3]", "result": 2, "unit": "µg/mL"}, {"measurement": "MPC", "setting": "[4]", "result": 2, "unit": "µg/mL"}, {"measurement": "MIC", "setting": "[5]", "result": "> 32", "unit": "µg/mL"}, {"measurement": "MIC", "setting": "[6]", "result": 32, "unit": "µg/mL"}, {"measurement": "half-life", "setting": "[7]", "result": 54, "unit": "min"}, {"measurement": "MPC", "setting": "[8]", "result": 0.125, "unit": "µg/mL"}, {"measurement": "remaining at 0.5 h, 5 µM", "setting": "[9]", "result": 85, "unit": "%"}, {"measurement": "MPC", "setting": "[10]", "result": 2, "unit": "µg/mL"}, {"measurement": "MPC", "setting": "[11]", "result": 0.125, "unit": "µg/mL"}, {"measurement": "IC50", "setting": "[12]", "result": 12, "unit": "nM"}, {"measurement": "MIC", "setting": "[13]", "result": 32, "unit": "µg/mL"}, {"measurement": "AUC", "setting": "[14]", "result": 4920, "unit": "ng·h/mL"}, {"measurement": "clearance", "setting": "[15]", "result": 4.3, "unit": "mL/min/kg"}, {"measurement": "IC50", "setting": "[16]", "result": 443, "unit": "nM"}, {"measurement": "MPC", "setting": "[17]", "result": 4, "unit": "µg/mL"}, {"measurement": "clearance", "setting": "[18]", "result": 27, "unit": "mL/min/kg"}, {"measurement": "MPC", "setting": "[19]", "result": 2, "unit": "µg/mL"}, {"measurement": "MIC", "setting": "[20]", "result": 32, "unit": "µg/mL"}, {"measurement": "MIC", "setting": "[21]", "result": "> 32", "unit": "µg/mL"}, {"measurement": "IC50", "setting": "[22]", "result": 28, "unit": "nM"}, {"measurement": "half-life", "setting": "[23]", "result": 30, "unit": "min"}, {"measurement": "MPC", "setting": "[24]", "result": 0.25, "unit": "µg/mL"}, {"measurement": "MIC", "setting": "[25]", "result": 32, "unit": "µg/mL"}, {"measurement": "MPC", "setting": "[26]", "result": 1, "unit": "µg/mL"}, {"measurement": "MPC", "setting": "[27]", "result": 0.125, "unit": "µg/mL"}, {"measurement": "clearance", "setting": "[28]", "result": 34.7, "unit": "mL/min/kg"}, {"measurement": "MIC", "setting": "[29]", "result": "> 32", "unit": "µg/mL"}]}]}
